For the assay, the target named is T1, 15-LOX-2 (Homo sapiens, UniProt O15296).
T1 sequence (O15296 1-676): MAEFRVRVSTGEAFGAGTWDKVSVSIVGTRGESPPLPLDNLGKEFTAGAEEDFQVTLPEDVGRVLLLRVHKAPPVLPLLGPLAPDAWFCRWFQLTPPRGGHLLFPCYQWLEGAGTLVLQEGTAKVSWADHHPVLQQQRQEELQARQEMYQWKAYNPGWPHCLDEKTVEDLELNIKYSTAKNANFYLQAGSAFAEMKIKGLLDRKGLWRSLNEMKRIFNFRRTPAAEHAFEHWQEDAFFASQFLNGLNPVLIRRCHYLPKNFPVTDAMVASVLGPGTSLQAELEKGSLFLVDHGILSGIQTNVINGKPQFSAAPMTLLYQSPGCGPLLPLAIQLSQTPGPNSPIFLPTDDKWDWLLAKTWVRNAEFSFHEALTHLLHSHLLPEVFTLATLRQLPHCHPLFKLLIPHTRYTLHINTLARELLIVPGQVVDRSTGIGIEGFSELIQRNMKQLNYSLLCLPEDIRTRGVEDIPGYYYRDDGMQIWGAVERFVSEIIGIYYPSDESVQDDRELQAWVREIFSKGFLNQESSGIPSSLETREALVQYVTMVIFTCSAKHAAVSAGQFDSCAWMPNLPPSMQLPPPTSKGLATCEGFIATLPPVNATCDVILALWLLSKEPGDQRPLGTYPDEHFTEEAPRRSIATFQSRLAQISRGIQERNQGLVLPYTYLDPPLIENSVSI
The assay is described as follows: 96-well allosteric effector assay. The settings on record: for AA/GLA ratio (15-HETE/13-HOTrE(γ) peak area ratio): 4 µM AA and 16 µM GLA, ratio without effector 2.3 ± 0.1. The assay is classed as biochemical. The method, boiled down:
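15-LOX-2 (~150 nM final) is preincubated 30 s with the perdeuterated effector in 50 mM ammonium bicarbonate, pH 7.5, with 0.01% PPS detergent in 96-well plates. Turnover uses AA:GLA at 1:4 (20 µM total substrate), kept below 20% conversion. Plates are held at 4° C during HPLC-MS analysis, with products identified by MS/MS. The substrate preference is the 15-HETE/13-HOTrE(γ) peak-area ratio.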

This is an account of results in publication PMC4398643 (Analytical biochemistry, 2015).

On to `[2H]C(C([2H])=C([2H])C([2H])(O)C([2H])([2H])C([2H])([2H])C([2H])([2H])C([2H])([2H])C([2H])([2H])[2H])=C([2H])C([2H])([2H])C([2H])([2H])C([2H])([2H])C([2H])([2H])C([2H])([2H])C([2H])([2H])C([2H])([2H])C(=O)O` (stereo not drawn) [d30-13-HODE], for which the “AA/GLA ratio (15-HETE/13-HOTrE(γ) peak area ratio)” value is on record as 1.4 ± 0.1 (10 µM d30-13-HODE) and 1.1 ± 0.1 (20 µM d30-13-HODE). Also, the “effect on AA and GLA catalysis” value (based on standard curve for AA and GLA products, data not shown) was “reducing AA catalysis, but not affecting GLA catalysis significantly”.
